Records with an inconclusive call do not appear.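 Rule for the calls, unless noted: active = viability increase at or above a cutoff of the median across tested compounds plus 3 SD (cut at about 8.5% in these data, passing the limit was not always enough); inconclusive = some gains above the cutoff, reason not given; inactive = the rest.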
Tests used:
[1] = OD615 S. cerevisiae growth inhibition, permissive medium, pilot counter-assay, permissive growth control for S. cerevisiae lifespan shortening project (AID 705;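 active = growth inhibition above 25% in both replicates, a cutoff set 3 SD above the mean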); conditions: OD615, 24 h, at 10 µM, hits give high values
How it was run: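 Material: engineered DeaD yeast; compound dosing: one dose 10 µM, DMSO 0.25% final; measure: yeast growth inhibition indicated by reduced 24 h OD615; detection: OD615 turbidity read; incubation: cells pre-grown 4 h, then 24 h compound exposure, 30 °C humidified; medium: permissive synthetic complete medium with raffinose and galactose carbon sources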

[2] = Restrictive medium S. cerevisiae growth inhibition, OD615, pilot screen of yeast lifespan reduction project, restrictive growth control (AID 706;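 active = growth inhibition above a set limit, 3 SD over mean compound inhibition, in both replicates, cut at about 43% in these data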;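 note: modified DeaD lifespan yeast strain shifted to restrictive glucose medium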); conditions: OD615, 48 h, at 10 µM, hits give high values
How it was run: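 material = engineered S. cerevisiae DeaD strain | medium = glucose-based CSMM-D restrictive medium | times = 4 h pre-incubation, 48 h exposure at 30 °C | technique = OD615 absorbance reading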

[3] = viability gain of MRP-1-high H69AR cells under doxorubicin, pilot screen, MRP-1 activator project, CellTiter-Glo, duplicate (AID 807); conditions: H69AR viability with doxorubicin, CellTiter-Glo luminescence; at 10 µM; hits give high values;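 note: compound pretreatment 18-22 h then 72 h combined with doxorubicin; 0% = doxorubicin alone and 100% = vehicle without doxorubicin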
[4] = growth suppression of beta-catenin knockout HCT116, pilot screen, human colon tumor cells (AID 823;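 active = cell viability at or below a set limit in both duplicate runs, the limit being the all-compound median minus 4 SD, cut at about 23% in these data, passing the limit was not always enough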;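 note: 0% = wells killed by 20 µM Hyamine and 100% = untreated DMSO cell wells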); conditions: CellTiter-Glo, 60 h, at 10 µM, hits give low values
[5] = growth suppression of PTEN-deleted HCT116, pilot screen, cell-based, HCT116 clonal line, CellTiter-Glo (AID 824;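 active = viability at or below 27.92% in each of two runs, the all-compound median minus 4 SD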;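 note: 0% = 20 µM Hyamine control and 100% = vehicle cell control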); conditions: 60 h, at 10 µM, hits give low values
[6] = inhibitors of the yeast RAM network, pilot screen, dse1pr::URA3 reporter, 5-FOA selection (AID 869;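 active = inhibition over a set limit, the all-compound mean plus 3 SD, in both replicate runs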;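 note: 0% = DMSO wells with no growth and 100% = 10 µM 1-NA-PP1 with full growth; RAM network block rescues cells from 5-FOA so hits raise OD615 growth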); conditions: S. cerevisiae dse1pr::URA3 5-FOA growth, OD615, 2 d; at 10 µM; hits give high values; strain carries analog-sensitive mutant Cbk1 kinase
[7] = RAM signaling pathway blockade in yeast – S. cerevisiae, Pdr1DBD-CYC8 efflux-inhibited sensitized strain, primary screen (AID 1298;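 active = RAM network inhibition above 8.4% in each of two replicates, 3 SD over the compound average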;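 note: 0% = DMSO untreated cells without growth and 100% = 10 µM 1-NA-PP1 full growth; higher means more yeast growth rescued from 5-FOA killing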); conditions: S. cerevisiae cbk1-as DSE1-URA3 strain, 5-FOA growth OD615, 2 d; at 50 µM; hits give high values

C=CCn1c(SCc2ccc(F)cc2)nc2c1c(=O)[nH]c(=O)n2C
inactive: growth inhibition [1] -8.99% | growth inhibition [2] -8.69% | viability increase [3] -2.64% | viability [4] 96.9% | viability [5] 89% | inhibition [6] 0.25% | RAM network inhibition [7] 2.71%

COC(=O)CC1=C(C)C(=O)CC2C(C)(C)CCCC12C (stereo not drawn)
inactive: growth inhibition [1] 4.86% | growth inhibition [2] -8.22% | viability increase [3] 1.01% | viability [4] 85.6% | viability [5] 94% | inhibition [6] 1.27% | RAM network inhibition [7] 4.48%

Cc1cccc(CC(=O)Nc2cc(=O)n(C)c(=O)n2C)c1
inactive: growth inhibition [1] -3.74% | growth inhibition [2] -4.44% | viability increase [3] -1.1% | viability [4] 100% | viability [5] 97.4% | inhibition [6] 1.84% | RAM network inhibition [7] 0.48%

COC(=O)N1CC(C)N(C(=O)OC)CC1C (stereo not drawn)
inactive: growth inhibition [1] -8.79% | growth inhibition [2] 3.85% | viability increase [3] -2.14% | viability [4] 95.2% | viability [5] 95.6% | inhibition [6] 0.745% | RAM network inhibition [7] 6.61%

O=C(c1ccccn1)N(CC1CCCO1)C1(C(=O)NC2CCCCC2)CCCCC1 (stereo not drawn)
inactive: growth inhibition [1] -4.99% | growth inhibition [2] -10.3% | viability increase [3] -0.31% | viability [4] 85.5% | viability [5] 92.3% | inhibition [6] 1.69% | RAM network inhibition [7] -0.32%

COc1cc(Br)c(CC(=O)O)cc1OC
inactive: growth inhibition [1] -24.6% | growth inhibition [2] -13.7% | viability increase [3] -0.03% | viability [4] 98.2% | viability [5] 97.1% | inhibition [6] 2.38% | RAM network inhibition [7] 3.76%

CCCCOC(=O)Nc1sc2c(c1C(=O)OC)CCC2
inactive: growth inhibition [1] -6.32% | growth inhibition [2] 6.97% | viability increase [3] -2.72% | viability [4] 96.2% | viability [5] 92.4% | inhibition [6] 0.325% | RAM network inhibition [7] 8.11%

CC1COC2C(O1)N(S(C)(=O)=O)CCN2S(C)(=O)=O (stereo not drawn)
inactive: growth inhibition [1] -7.71% | growth inhibition [2] -12.4% | viability increase [3] 0.34% | viability [4] 99.3% | viability [5] 101% | inhibition [6] 0.68% | RAM network inhibition [7] 2.6%

CN(C)S(=O)(=O)N1CCC(Cc2ccccc2)CC1
inactive: growth inhibition [1] -9.73% | growth inhibition [2] 3.98% | viability increase [3] -0.78% | viability [4] 85.3% | viability [5] 85% | inhibition [6] -0.275% | RAM network inhibition [7] 1.8%

COc1cc(NC(=O)COc2ccc(F)cc2)nc(OC)n1
inactive: growth inhibition [1] -2.6% | growth inhibition [2] 11.7% | viability increase [3] -3.92% | viability [4] 101% | viability [5] 101% | inhibition [6] 1.72% | RAM network inhibition [7] 1.08%

CC(c1ccccc1)C(CC(=O)O)C(=O)NC1CCCCC1 (stereo not drawn)
inactive: growth inhibition [1] -12.4% | growth inhibition [2] -1.39% | viability increase [3] -0.07% | viability [4] 98.2% | viability [5] 103% | inhibition [6] 1.54% | RAM network inhibition [7] 1.1%

CCCNC(=O)CS(=O)Cc1nc(-c2ccccc2C)oc1C (stereo not drawn)
inactive: growth inhibition [1] -14.3% | growth inhibition [2] -5.72% | viability increase [3] 0.85% | viability [4] 94.2% | viability [5] 96.9% | inhibition [6] -0.325% | RAM network inhibition [7] 6.48%

CCc1nccn1S(=O)(=O)c1ccc2ccccc2c1
inactive: growth inhibition [1] 0.77% | growth inhibition [2] -2.31% | viability increase [3] -1.22% | viability [4] 102% | viability [5] 103% | inhibition [6] 0.7% | RAM network inhibition [7] 3.49%

COC(=O)c1ccc(-n2nnnc2SCC(=O)N2CCCCC2)cc1
inactive: growth inhibition [1] -8.57% | growth inhibition [2] -21.9% | viability increase [3] -3% | viability [4] 85.8% | viability [5] 86.1% | inhibition [6] 0.045% | RAM network inhibition [7] 1.64%

N#CCCN1CCN(S(=O)(=O)c2ccc(S(=O)(=O)NCc3ccccc3)cc2)CC1
inactive: growth inhibition [1] -3.28% | growth inhibition [2] -15.5% | viability increase [3] 0.18% | viability [4] 96% | viability [5] 100% | inhibition [6] 1.91% | RAM network inhibition [7] 3.5%

CCN1CCN(CC(=O)Nc2cccc(C)c2C)C(=O)C1=O
inactive: growth inhibition [1] -3.54% | growth inhibition [2] -7.93% | viability increase [3] -0.73% | viability [4] 99% | viability [5] 90.9% | inhibition [6] 2.46% | RAM network inhibition [7] 2.6%

CCOC(=O)C1CCCN(C(=O)c2cc3c(=O)n(C)c4ccccc4c3n2C)C1 (stereo not drawn)
inactive: growth inhibition [1] -1.98% | growth inhibition [2] 0.3% | viability increase [3] -3.5% | viability [4] 94.2% | viability [5] 92.7% | inhibition [6] 0.67% | RAM network inhibition [7] -0.46%

Cc1nc2sc(C(c3ccc(C(C)C)cc3)N3CCN(CCO)CC3)c(O)n2n1 (stereo not drawn)
inactive: growth inhibition [1] -9.91% | growth inhibition [2] -9.61% | viability increase [3] -0.75% | viability [4] 97% | viability [5] 98.1% | inhibition [6] 1.58% | RAM network inhibition [7] 2.77%

CCOCCn1c(SCc2ccccc2)nc2c1c(=O)[nH]c(=O)n2C
inactive: growth inhibition [1] -16.6% | growth inhibition [2] -27.6% | viability increase [3] -1.41% | viability [4] 104% | viability [5] 96.7% | inhibition [6] 0.205% | RAM network inhibition [7] 7.51%

CC1CC(NC(=O)CCn2c(=O)oc3ccccc32)CC(C)(C)C1 (stereo not drawn)
inactive: growth inhibition [1] 1.98% | growth inhibition [2] -2.1% | viability increase [3] -1.55% | viability [4] 97.1% | viability [5] 102% | inhibition [6] 1.02% | RAM network inhibition [7] 4.18%

O=C(O)C1C2C=CC(C2)C1C(=O)NCc1ccc2c(c1)OCO2 (stereo not drawn)
inactive: growth inhibition [1] -3.23% | growth inhibition [2] -1.14% | viability increase [3] -1.9% | viability [4] 94.6% | viability [5] 90.6% | inhibition [6] 2.08% | RAM network inhibition [7] 2.65%

CS(=O)(=O)N1CCN(Cc2ccccc2C(F)(F)F)CC1
inactive: growth inhibition [1] -19.1% | growth inhibition [2] -5.12% | viability increase [3] 0.93% | viability [4] 91.1% | viability [5] 94% | inhibition [6] -0.185% | RAM network inhibition [7] 6.47%

O=C(NCC1OCCc2ccccc21)c1ccco1 (stereo not drawn)
inactive: growth inhibition [1] -13.7% | growth inhibition [2] -8.18% | viability increase [3] -3.72% | viability [4] 94.5% | viability [5] 96.5% | inhibition [6] 1.16% | RAM network inhibition [7] 6.11%

O=C(Cn1cc2c(n1)CCCC2)NCc1cccnc1
inactive: growth inhibition [1] -1.72% | growth inhibition [2] -0.58% | viability increase [3] -0.86% | viability [4] 102% | viability [5] 101% | inhibition [6] 3.13% | RAM network inhibition [7] 3.68%

Source: PubChem BioAssay
